# Experimental data as given in ChEMBL document CHEMBL1135333, “Long-chain aminoalcohol and diamine derivatives induce apoptosis through a caspase-3 dependent pathway” (Bioorg Med Chem Lett, 2002).
# System: Jurkat
# Test: Inhibitory concentration required for 50% apoptosis induction was evaluated using jurkat cells (T-lymphoma cells)
# Assay type: functional, cell-based
# Conditions: Homo sapiens; call rule not given here
# Method in brief: (§1)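 Jurkat T-lymphoma cells exposed 24 h to rising concentrations (0.1–100 μM). Ethanol-fixed cells then RNase-digested and stained with propidium iodide. Flow-cytometric cell-cycle analysis scored the hypodiploid (sub-G0/G1) fraction as apoptotic cells with fragmented DNA. IC50 taken from these concentration–response series.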
row,SMILES,IC50 [µM]
1,CCCCCCCCCCCCCCC(CN(CC(=O)OCC)CC(=O)OCC)NC(=O)OC(C)(C)C (stereo not given),> 60
2,CCCCCCCCCCCCCCC(N)CN(CC(=O)OCC)CC(=O)OCC (stereo not given),32
3,CCCCCCCCCCCCCCC(CNCC)NC(=O)OC(C)(C)C (stereo not given),6
4,CCCCCCCCCCCCCCC(CN(CC)CC)NC(=O)OC(C)(C)C (stereo not given),21
5,CCCCCCCCCCCCCCC(CNCC(=O)OCC)NC(=O)OC(C)(C)C (stereo not given),28
6,CCCCCCCCCCCCCCC(CNCCCCC(=O)O)NC(=O)OC(C)(C)C (stereo not given),18
7,CCCCCCCCCCCCCCC(COCc1ccccc1)N(CC)CC (stereo not given),20
8,CCCCCCCCCCCCCCC(O)CNCc1ccccc1 (stereo not given),27
9,CCCCCCCCCCCCCCC(O)CNC1CCCCC1 (stereo not given),6
10,CCCCCCCCCCCCCCC(CN)NC(=O)OC(C)(C)C (stereo not given),6
11,CCCCCCCCCCCCCCC(N)CNCC(=O)O (stereo not given),31
12,CCCCCCCCCCCCCCC(CO)NC(=O)CCCC(=O)O (stereo not given),24
13,CCCCCCCCCCCCCCC(COCc1ccccc1)NC(=O)CCCC(=O)O (stereo not given),> 50

# Results, then the molecule that gave them:
row,IC50 [µM],SMILES
1,28,CCCCCCCCCCCCCCC(CO)NC(=O)OC(C)(C)C (stereo not given)
2,55,CCCCCCCCCCCCCCC(N)CN (stereo not given)
3,7,CCCCCCCCCCCCCCC(N)CO (stereo not given)
4,30,CCCCCCCCCCCCCCC(COCc1ccccc1)NC(=O)CCC(=O)O (stereo not given)
5,6,CCCCCCCCCCCCCCC(CO)NCCCCCC (stereo not given)
6,3,CCCCCCCCCCCCCCC(N)COCc1ccccc1 (stereo not given)
7,1,CCCCCCCCCCCCCCC(CO)N(CC)CC (stereo not given)
8,3,CCCCCCCCCCCCCCC(COCc1ccccc1)NCC(=O)O (stereo not given)
9,7,CCCCCCCCCCCCCCC(N)CN(CC)CC (stereo not given)
10,6,CCCCCCCCCCCCCCC(CO)NCC (stereo not given)
11,55,CCCCCCCCCCCCCCC(N)CNCCCCC(=O)O (stereo not given)
12,6,CCCCCCCCCCCCCCC(COCc1ccccc1)NCC (stereo not given)

# System: Jurkat
# Test: Inhibitory concentration required for 50% apoptosis induction was evaluated using jurkat cells (T-lymphoma cells); NA means not active.
# Assay type: functional, cell-based, Homo sapiens
# Conditions: not given
# Method in brief: as §1
row,SMILES,IC50
1,CCCCCCCCCCCCCCC(=O)NC(CCCCCCCCCCCCCC)COC(=O)CCCCCC (stereo not given),Not Active
2,CCCCCCCCCCCCCCC(=O)NC(CCCCCCCCCCCCCC)COC(=O)CCCCCCCCCCCCCC (stereo not given),Not Active
3,CCCCCCCCCCCCCCC(CN(CC)CC)NCCCCC(=O)O (stereo not given),Not Active

# Now from value to molecule:
row,IC50,SMILES
1,Not Active,CCCCCCCCCCCCCCC(COC(=O)CCCCCC)NC(=O)CCCCCC (stereo not given)
2,Not Active,CCCCCCCCCCCCCCC(N)CNCC(=O)OCC (stereo not given)
